Compound activity deposited in PubChem by several laboratories.
Shown are actives, neighbours in structure and some others; about 5.5% of the full set was active somewhere.
E coli WT exp = growth inhibitors of E. coli BW25113 wild type; OD600 absorbance; growth inhibition, % at 100 µM; actives 0.15% (n = 98,000);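 active = growth inhibition above about 50% at one test dose, limit read from the data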;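 also: growth measured after 20 h incubation at 37 °C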
PLAP activator = activators of human placental alkaline phosphatase | purified PLAP enzyme, luminescent substrate read-out; stronger effect = higher value | actives 1.2% (n = 96,000) | activation fold at 20 µM; in the data active = activation fold above about 2
PostGolgi ctrl = yeast control strain growth, post-Golgi counter-screen. efflux-deficient yeast background strain, growth absorbance A615, 16 h. actives 5% (n = 98,000). inhibition, % at 10 µM. AID 738
PostGolgi yeast = growth inhibition of a yeast mutant, post-Golgi transport screen; post-Golgi transport phenotypic cell assay; inhibition, % at 10 µM; actives 0.9% (n = 98,000);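 also: yeast cells grown in 1536-well plates; yeast grown about 18 h at 30C before absorbance read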
HePTP inhibitor = blocks human HePTP tyrosine phosphatase | AID 521 | recombinant HePTP phosphatase activity, OD absorbance | inhibition, % at 20 µM | P35236 | actives 0.64% (n = 110,000); in the data active = inhibition above about 50%;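 also: plate controls were vehicle for no effect and reference inhibitor for full effect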
Target sequence (P35236 whole entry, looked up): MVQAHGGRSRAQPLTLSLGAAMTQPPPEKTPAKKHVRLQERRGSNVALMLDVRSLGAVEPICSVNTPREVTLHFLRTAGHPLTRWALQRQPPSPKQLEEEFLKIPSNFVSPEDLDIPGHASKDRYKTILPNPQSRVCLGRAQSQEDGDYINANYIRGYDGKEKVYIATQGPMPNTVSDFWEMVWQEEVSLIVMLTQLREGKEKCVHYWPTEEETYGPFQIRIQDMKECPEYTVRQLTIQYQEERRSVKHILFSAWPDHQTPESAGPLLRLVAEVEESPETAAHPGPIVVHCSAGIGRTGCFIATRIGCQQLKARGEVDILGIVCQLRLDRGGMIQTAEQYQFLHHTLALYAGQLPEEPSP
tolC growth inh = growth inhibitors of E. coli BW25113 tolC mutant | growth inhibition, % at 10 µM (by protocol) | actives 2.2% (n = 65,000) | OD615;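 active = growth inhibition at or above a cutoff equal to the mean over every tested compound plus 3 SD, cut at about 60% in these data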;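 also: growth measured after 20 h incubation at 37 °C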
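test system = E. coli BW25113 ΔtolC::kan bacteria | medium = LB with kanamycin 50 µg/mL | signal = OD at 615 nm | schedule = 37 °C, 20 h exposure | evaluation = % inhibition of E. coli growth | compound dosing = one dose of 10 µM final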
* = called active by the depositor. Rule as the data show it, unless noted: active = inhibition above about 30%; inactive = the rest.

`CCOC(=O)c1ccc(N2C(=O)c3n[nH]c(C)c3C2c2ccco2)cc1` (stereo unspecified) gave E coli WT exp 11, PLAP activator 2.7*, PostGolgi ctrl 19, PostGolgi yeast -5, HePTP inhibitor -4 and tolC growth inh 22.
C=CCn1cc(/C=N\NC(=O)c2cc3c(ccc4ccccc43)o2)c2ccccc21 was read as E coli WT exp -18, PLAP activator 1.1, PostGolgi ctrl 35* and PostGolgi yeast 0.
`CCOC(=O)NCc1ccc(Cl)c(Cl)c1` gave E coli WT exp 15, PLAP activator 0.8, PostGolgi ctrl 36*, PostGolgi yeast 4, HePTP inhibitor 2 and tolC growth inh 14.
Screening CCCOC(=O)c1c(-c2ccc(OC)c(OC)c2)csc1N returned HePTP inhibitor 104*.
`CCOC(=O)C(CCCCCOc1cccc(Cl)c1)C(=O)OCC` gave HePTP inhibitor 3.
COc1ccccc1NC(=O)CN1CCN(c2ccc(Cl)cc2)CC1 was read as E coli WT exp -6, PLAP activator 1, PostGolgi ctrl 32*, PostGolgi yeast 1, HePTP inhibitor -1 and tolC growth inh 10.
Screening Cc1cc(C)c2cc(CN(CCN3CCCC3)C(=O)Nc3ccc(F)cc3)c(=O)[nH]c2c1 returned E coli WT exp 29, PLAP activator 1.6, PostGolgi ctrl -8, PostGolgi yeast 12, HePTP inhibitor 0 and tolC growth inh 2.
Screening O=C(Nc1ccc2oc(-c3ccc(F)cc3Cl)nc2c1)c1ccc(Br)o1 returned HePTP inhibitor -11.
`Cc1ccsc1C1C=C(c2cccc(Br)c2)Nc2ncnn21` (stereo unspecified) gave E coli WT exp -18, PLAP activator 1.1, PostGolgi ctrl 37*, PostGolgi yeast 12, HePTP inhibitor 2 and tolC growth inh 8.
`O=C(COC(=O)c1ccccc1Nc1ccc(SC(F)F)cc1)NCc1ccco1` gave E coli WT exp -5, PLAP activator 1.1, PostGolgi ctrl 32* and PostGolgi yeast -4.
`COCCNC(=O)CN(c1ccc(Br)cc1)S(C)(=O)=O` gave HePTP inhibitor -4.
Screening Cc1cc(Cl)ccc1N(CC(=O)NCc1ccco1)S(=O)(=O)c1ccccc1 returned HePTP inhibitor 4.
`CC(=O)c1ccc(NC(=O)c2ccc(N3C(=O)c4ccccc4C3=O)cc2)cc1` gave HePTP inhibitor -17.
CCC(=O)N1CCN(c2nc3ccccc3s2)CC1 was read as E coli WT exp 5, PLAP activator 1.5, PostGolgi ctrl -3 and PostGolgi yeast 1.
Screening Cc1ccc(CSC2=NCCN2C(=O)c2ccco2)cc1 returned E coli WT exp -7, PLAP activator 0.9, PostGolgi ctrl 1, PostGolgi yeast 2, HePTP inhibitor 9 and tolC growth inh 3.
Screening CCNC(=S)N(Cc1ccc(Cl)cc1)C1CC(=O)N(c2ccccc2)C1=O (stereo unspecified) returned HePTP inhibitor -5.
CCOc1ccc(S(=O)(=O)n2cnc3cc(C)c(C)cc32)cc1 was read as E coli WT exp -4, PLAP activator 1.4, PostGolgi ctrl 10, PostGolgi yeast 1, HePTP inhibitor -7 and tolC growth inh 42.
Screening Cc1cc(-c2c(C)[nH]n(-c3ccc(Cl)cc3)c2=O)n[nH]1 returned E coli WT exp 17, PLAP activator 2*, PostGolgi ctrl -4 and PostGolgi yeast 5.
`O=C(CSc1nc2ccccc2[nH]1)Nc1ccccc1N1CCOCC1` gave E coli WT exp 0, PLAP activator 1.8, PostGolgi ctrl -2, PostGolgi yeast -2, HePTP inhibitor 5 and tolC growth inh 21.
`COC1CCCCC1Nc1cc(C)cc(C)c1` (stereo unspecified) gave E coli WT exp 7, PLAP activator 0.7, PostGolgi ctrl -1 and PostGolgi yeast 10.
CCC(Sc1nc2n[nH]c(C)c2c(=N)n1-c1cccc(Cl)c1)C(=O)NCCOC (stereo unspecified) was read as E coli WT exp 11, PLAP activator 2.1*, PostGolgi ctrl 5, PostGolgi yeast -3 and tolC growth inh -17.
For Nc1ccc(S(=O)(=O)NNC(=O)C(=O)NNc2ccccn2)cc1 the results were E coli WT exp 6, PLAP activator 1.7, PostGolgi ctrl -1 and PostGolgi yeast -4.
`Cn1c(-c2ccc3c(c2)OCO3)cnc1NCc1ccccc1` gave E coli WT exp 15, PLAP activator 1.2, PostGolgi ctrl 9, PostGolgi yeast 7, HePTP inhibitor 1 and tolC growth inh -20.
`Cc1oc(-c2ccccc2)cc1C(=O)Nc1cccc2ccccc12` gave E coli WT exp -10, PLAP activator 0.7, PostGolgi ctrl 30* and PostGolgi yeast -8.
For Cc1ccc(C)c(NC(=O)c2nnn(Cc3ccccc3)c2N)c1 the results were E coli WT exp -13, PLAP activator 0.9, PostGolgi ctrl 26, PostGolgi yeast 2 and tolC growth inh 8.
Screening CCc1nnc(NC(=O)C2Cc3ccccc3CN2S(=O)(=O)c2cccs2)s1 (stereo unspecified) returned E coli WT exp -6, PLAP activator 0.9, PostGolgi ctrl 14, PostGolgi yeast -5, HePTP inhibitor 1 and tolC growth inh 19.
Screening CCn1cnc2sc(C(=O)N3CCN(c4ccc(OC)cc4)CC3)c(C)c2c1=O returned E coli WT exp 6, PLAP activator 1.3, PostGolgi ctrl 32*, PostGolgi yeast -4, HePTP inhibitor 2 and tolC growth inh -1.
N#Cc1nc(COc2ccccc2)oc1N1CCC(Cc2ccccc2)CC1 was read as E coli WT exp -15, PLAP activator 1, PostGolgi ctrl 40*, PostGolgi yeast -5, HePTP inhibitor 1 and tolC growth inh 36.
Screening O=C(Nc1cccc([N+](=O)[O-])c1)c1cc(S(=O)(=O)Nc2ccc(F)cc2)ccc1Cl returned HePTP inhibitor 7.
`COc1cc(/C=C2/SC(N)=NC2=O)ccc1OCc1ccccc1[N+](=O)[O-]` gave HePTP inhibitor 14.
Cc1ccc2oc(-c3ccccc3)nc2c1 was read as E coli WT exp 2, PLAP activator 0.9 and PostGolgi ctrl 19.
CC(=O)Nc1ccc(NS(=O)(=O)c2cccc3c2C(=O)c2ccccc2C3=O)cc1 was read as HePTP inhibitor 102*.
Screening COc1ccc(/C=N/OCC(=O)N=Nc2c(O)n(CN(C)C)c3ccc(Br)cc23)cc1 returned HePTP inhibitor 104*.
For CC(C)(C)C(=O)C(Oc1cccc2nonc12)n1cncn1 (stereo unspecified) the results were E coli WT exp -2, PLAP activator 1.1, PostGolgi ctrl 17, PostGolgi yeast 46*, HePTP inhibitor 0 and tolC growth inh -7.
O=S(=O)(CCSc1nc2ccccc2s1)c1nc2ccccc2s1 was read as E coli WT exp -10, PLAP activator 0.9, PostGolgi ctrl 90* and PostGolgi yeast 8.
CCCc1[nH]nc2c1C(c1ccc(OC)c(CSC3=NCCS3)c1)C(C#N)=C(N)O2 (stereo unspecified) was read as E coli WT exp 5, PLAP activator 1.6, PostGolgi ctrl 6, PostGolgi yeast -3, HePTP inhibitor 4 and tolC growth inh 87*.
Cc1ccccc1CSCCNS(C)(=O)=O was read as E coli WT exp 4, PLAP activator 0.8, PostGolgi ctrl -1 and PostGolgi yeast -5.
Screening CCNC(=O)NC(=O)C(C)Sc1nc2cc(C(=O)OC)ccc2c(=O)n1-c1ccccc1 (stereo unspecified) returned E coli WT exp -1, PLAP activator 1.2, PostGolgi ctrl 9 and PostGolgi yeast 8.
For Cc1ccc(-c2nnc(SCC(=O)N3CC(C)CC(C)C3)o2)cc1C (stereo unspecified) the results were E coli WT exp -8, PostGolgi ctrl 15, PostGolgi yeast 2, HePTP inhibitor 8 and tolC growth inh 97*.
COc1ccc2[nH]c(=O)c(CN(C(=O)NC3CCCCC3)C3CCCCC3)cc2c1 was read as E coli WT exp -10, PLAP activator 1.3, PostGolgi ctrl 12, PostGolgi yeast 2, HePTP inhibitor 8 and tolC growth inh 72*.
